Measured values taken from ChEMBL document CHEMBL1156469 (2007).
Active and inactive are the calls of the source. The rule behind the calls is not given here.

Tests used:
[1] = test system: Osteoblast; assay: Effect on procollagen 6 alpha 1 gene expression in rat primary osteoblast cells assessed as expression ratio of treated to untreated control by microarray analysis; assay type: functional
In short: (§1)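 Resveratrol-treated and vehicle-treated primary osteoblasts were profiled on a mouse osteogenesis-focused cDNA array (GEArray Q series) built to track gene expression during osteogenic differentiation. Each gene's signal in treated cells was expressed as a ratio to untreated control.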

[2] = test system: MC3T3-E1; assay: Inhibition of antiapoptotic activity in mouse MC3T3-E1 cells at 1 uM after 48 hrs in presence of BMP2-specific neutralizing antibody; assay type: functional, cell-based
[3] = test system: Osteoblast; assay: Effect on procollagen 14alpha 1 gene expression in rat primary osteoblast cells assessed as expression ratio of treated to untreated control by microarray analysis; assay type: functional; in short: as §1
[4] = target: RAC-alpha serine/threonine-protein kinase (Homo sapiens) (UniProt P31749); assay: Enhancement of Akt inactivation in human MDA-MB-231 cells transfected with dominant negative Akt mutant; assay type: cell-based
RAC-alpha serine/threonine-protein kinase (Homo sapiens), sequence (P31749 whole entry): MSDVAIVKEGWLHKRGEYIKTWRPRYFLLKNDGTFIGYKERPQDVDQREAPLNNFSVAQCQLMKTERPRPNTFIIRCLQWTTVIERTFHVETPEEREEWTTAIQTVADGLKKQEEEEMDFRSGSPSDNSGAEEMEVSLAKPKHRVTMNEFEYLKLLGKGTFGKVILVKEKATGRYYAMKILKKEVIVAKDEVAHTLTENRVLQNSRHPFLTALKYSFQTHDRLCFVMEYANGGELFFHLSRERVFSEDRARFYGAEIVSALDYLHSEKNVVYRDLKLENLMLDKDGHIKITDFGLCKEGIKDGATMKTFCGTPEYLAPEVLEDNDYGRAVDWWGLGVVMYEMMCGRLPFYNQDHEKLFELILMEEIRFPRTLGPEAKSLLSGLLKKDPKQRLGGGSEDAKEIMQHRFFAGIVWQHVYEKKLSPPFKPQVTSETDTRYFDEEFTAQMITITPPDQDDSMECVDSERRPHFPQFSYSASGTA
In short: (§2)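 MDA-MB-231 cells transfected with vector, constitutively active Akt or dominant negative Akt, treated ± compound; analyzed by Western blotting and BMP-2 promoter luciferase activity.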

[5] = test system: Osteoblast; assay: Inhibition of antiapoptotic activity in rat primary osteoblast cells at 1 uM after 48 hrs in presence of BMP2-specific neutralizing antibody; assay type: functional, cell-based
[6] = test system: MG-63; assay: Increase in osteopontin mRNA levels in human MG63 cells at 1 uM after 72 hrs by RT-PCR; assay type: functional, cell-based
In short: (§3)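 Cells treated with 1 μm for 72 h; osteocalcin and osteopontin mRNA by RT-PCR, 30 cycles (95/52/72 °C, 1 min each), ethidium bromide–stained agarose gels; repeated at least twice from at least two cDNA preparations.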

[7] = target: Forkhead box protein O3 (Homo sapiens) (UniProt O43524); assay: Inhibition of IGF-induced FOXO3a phosphorylation at Thr32 residue in human MDA-MB-231 cells by Western blot; assay type: cell-based
Forkhead box protein O3 (Homo sapiens), sequence (O43524 whole entry): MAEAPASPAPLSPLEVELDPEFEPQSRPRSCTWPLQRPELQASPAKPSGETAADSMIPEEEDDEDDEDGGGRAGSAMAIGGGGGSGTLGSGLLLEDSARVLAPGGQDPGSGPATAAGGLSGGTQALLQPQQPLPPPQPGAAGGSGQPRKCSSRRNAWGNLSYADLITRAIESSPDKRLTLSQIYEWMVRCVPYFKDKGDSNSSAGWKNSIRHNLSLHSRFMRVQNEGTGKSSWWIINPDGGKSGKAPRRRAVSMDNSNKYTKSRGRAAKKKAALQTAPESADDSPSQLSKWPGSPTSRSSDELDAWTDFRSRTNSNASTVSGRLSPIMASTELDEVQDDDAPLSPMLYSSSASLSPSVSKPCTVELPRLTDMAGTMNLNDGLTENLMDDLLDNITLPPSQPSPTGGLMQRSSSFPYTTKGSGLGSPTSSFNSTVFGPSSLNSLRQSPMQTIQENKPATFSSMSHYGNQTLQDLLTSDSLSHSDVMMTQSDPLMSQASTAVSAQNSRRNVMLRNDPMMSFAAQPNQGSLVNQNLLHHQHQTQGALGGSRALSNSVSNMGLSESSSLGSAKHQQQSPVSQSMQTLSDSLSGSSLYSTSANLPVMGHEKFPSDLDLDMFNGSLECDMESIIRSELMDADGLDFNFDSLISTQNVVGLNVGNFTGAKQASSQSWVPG
In short: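 MDA-MB-231 breast cancer cells, control or resveratrol-treated, then exposed or not to IGF. Lysates resolved by SDS-PAGE, transferred to nitrocellulose, probed with specific primary and secondary antibodies, and detected by ECL. Membranes stripped and reprobed where indicated.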

[8] = test system: Osteoblast; assay: Increase in osteocalcin levels in rat primary osteoblast cells at 1 uM after 72 hrs by ELISA; assay type: functional, cell-based
In short: (§4)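 Cells treated with 1 μm for 72 h; osteocalcin or osteopontin in culture medium by sandwich ELISA, HRP-streptavidin/TMB, 450 nm; percent change versus untreated control.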

[9] = test system: Rattus norvegicus; assay: Antiapoptotic activity against osteoblasts in ovariectomized Wistar rat at 10 mg/kg after 10 weeks; assay type: functional, organism-based; design: dose 10 mg/kg
In short: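 After 10 weeks, lumbar vertebrae were removed. Apoptotic osteoblasts were detected by TUNEL staining (Klenow FragEL) in undecalcified, plastic-embedded sections. Values are means ± S.D.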

[10] = test system: MDA-MB-231; assay: Antiproliferative activity against human MDA-MB-231 cells at 1 uM by flow cytometry; assay type: functional, cell-based
In short: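 Proliferation was measured by DNA flow cytometry. Incubations were run in triplicate across three separate experiments, and values are means ± S.D.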

[11] = test system: Osteoblast; assay: Inhibition of antiapoptotic activity in rat primary osteoblast cells at 1 uM after 48 hrs in presence of noggin; assay type: functional, cell-based
[12] = test system: Osteoblast; assay: Effect on runt related transcription factor 2 gene expression in rat primary osteoblast cells assessed as expression ratio of treated to untreated control by microarray analysis; assay type: functional; in short: as §1
[13] = test system: Osteoblast; assay: Effect on MAD homolog 4 gene expression in rat primary osteoblast cells assessed as expression ratio of treated to untreated control by microarray analysis; assay type: functional
[14] = test system: Osteoblast; assay: Increase in osteocalcin mRNA levels in rat primary osteoblast cells at 1 uM after 72 hrs by RT-PCR; assay type: functional, cell-based; in short: as §3
[15] = test system: MDA-MB-231; assay: Enhancement of FOXO3a nuclear accumulation in human MDA-MB-231 cells transfected with dominant negative Akt mutant; assay type: functional, cell-based; in short: as §2
[16] = test system: Osteoblast; assay: Increase in BMP2 levels in rat primary osteoblast cells at 1 uM by Western blot; assay type: functional, cell-based; settings: TDE = time-dependent effect
In short: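 Osteoblasts treated with 1 μm for the indicated times; lysates resolved by SDS-PAGE, transferred to nitrocellulose, probed with anti-BMP-2, ECL detection.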

[17] = test system: Osteoblast; assay: Effect on platelet derived growth factor alpha gene expression in rat primary osteoblast cells assessed as expression ratio of treated to untreated control by microarray analysis; assay type: functional; in short: as §1
[18] = Reversal of induction of BMP2 expression in mouse MC3T3-E1 cells at 1 uM by Western blot in presence of ICI-182780; assay type: functional, cell-based
[19] = test system: MC3T3-E1; assay: Increase in osteopontin levels in mouse MC3T3-E1 cells at 1 uM after 72 hrs by ELISA; assay type: functional, cell-based; in short: as §4
[20] = test system: Osteoblast; assay: Effect on ubiquitin-conjugating enzyme E2D 3 gene expression in rat primary osteoblast cells assessed as expression ratio of treated to untreated control by microarray analysis; assay type: functional
In short: (§5)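 GEArray Q series Mouse Osteogenesis cDNA array profiling osteogenic-differentiation genes in treated versus vehicle-treated primary osteoblasts.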

[21] = target: Proto-oncogene tyrosine-protein kinase Src (Mus musculus) (UniProt P05480); assay: Reversal of increase in Src kinase phosphorylation in mouse MC3T3-E1 cells transfected with dominant-negative mutant Src expression vector at 1 uM; assay type: cell-based
Proto-oncogene tyrosine-protein kinase Src (Mus musculus), sequence (P05480 2-535 limits assumed): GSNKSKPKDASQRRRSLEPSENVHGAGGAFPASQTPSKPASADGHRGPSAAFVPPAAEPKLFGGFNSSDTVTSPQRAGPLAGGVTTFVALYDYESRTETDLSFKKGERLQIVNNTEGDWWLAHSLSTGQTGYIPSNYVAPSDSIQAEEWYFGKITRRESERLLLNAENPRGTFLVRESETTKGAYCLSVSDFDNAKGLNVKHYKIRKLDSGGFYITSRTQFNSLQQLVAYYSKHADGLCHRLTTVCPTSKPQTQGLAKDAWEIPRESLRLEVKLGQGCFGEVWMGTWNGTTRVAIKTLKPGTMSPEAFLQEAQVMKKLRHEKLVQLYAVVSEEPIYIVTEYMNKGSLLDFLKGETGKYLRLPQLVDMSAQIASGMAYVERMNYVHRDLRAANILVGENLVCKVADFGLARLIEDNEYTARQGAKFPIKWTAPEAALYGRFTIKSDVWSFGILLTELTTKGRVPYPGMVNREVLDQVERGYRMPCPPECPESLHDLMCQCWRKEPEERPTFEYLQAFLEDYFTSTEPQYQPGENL
In short: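 Src phosphorylation, ERα nuclear translocation and BMP-2 protein analysed by Western blot with ECL detection. Three independent experiments.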

[22] = test system: MC3T3-E1; assay: Inhibition of TNF-alpha-induced apoptosis in mouse MC3T3-E1 cells after 24 hrs by flow cytometry; assay type: functional, cell-based
In short: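 Cells washed in PBS, held 30 min in 0.5% Triton X-100/PBS/0.05% RNase A, then propidium iodide (50 μg/ml) added and kept on ice 15–30 min. Apoptosis is the hypodiploid fraction below the G0/G1 peak, by flow cytometry. Run in triplicate and repeated on three occasions.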

[23] = test system: Osteoblast; assay: Effect on growth differentiation factor 10 gene expression in rat primary osteoblast cells assessed as expression ratio of treated to untreated control by microarray analysis; assay type: functional; in short: as §1
[24] = target: T1, Alkaline phosphatase (Mus musculus) (UniProt Q9EQ79); assay: Increase in ALP activity in mouse MC3T3-E1 cells at 0.1 to 10 uM after 7 days; assay type: cell-based
T1 sequence (whole entry): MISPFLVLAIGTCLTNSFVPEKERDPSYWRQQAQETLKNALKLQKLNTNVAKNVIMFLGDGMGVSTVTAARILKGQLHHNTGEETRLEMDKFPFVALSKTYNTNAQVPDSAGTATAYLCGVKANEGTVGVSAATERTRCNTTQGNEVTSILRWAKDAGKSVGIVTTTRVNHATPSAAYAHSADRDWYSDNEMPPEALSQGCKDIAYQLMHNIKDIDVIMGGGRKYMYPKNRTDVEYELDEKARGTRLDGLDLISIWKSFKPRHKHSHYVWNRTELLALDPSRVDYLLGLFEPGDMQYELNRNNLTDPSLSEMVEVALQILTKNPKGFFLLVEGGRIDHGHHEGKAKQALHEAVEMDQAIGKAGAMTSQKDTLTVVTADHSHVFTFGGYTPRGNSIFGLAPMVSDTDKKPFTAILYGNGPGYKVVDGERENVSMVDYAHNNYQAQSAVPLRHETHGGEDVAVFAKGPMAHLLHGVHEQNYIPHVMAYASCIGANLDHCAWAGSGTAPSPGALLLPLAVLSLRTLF

[25] = test system: Osteoblast; assay: Effect on twist gene homolog 1 gene expression in rat primary osteoblast cells assessed as expression ratio of treated to untreated control by microarray analysis; assay type: functional; in short: as §5

Activity [4]: Active
Activity [7]: Active
Activity [21]: Active
Activity [24]: Active
SMILES: Oc1ccc(/C=C/c2cc(O)cc(O)c2)cc1 [RESVERATROL]
Ratio [1]: 2.35
Activity [2]: Active
Ratio [3]: 3.76
Activity [5]: Active
Activity [6]: Active
Activity [8]: Active
Activity [9]: Active
Activity [10]: Active
Activity [11]: Active
Ratio [12]: 3.26
Ratio [13]: 2.63
Activity [14]: Active
Activity [15]: Active
Activity [16]: tde
Ratio [17]: 4.34
Activity [18]: Active
Activity [19]: Active
Ratio [20]: 3.73
Activity [22]: Active
Ratio [23]: 0.93
Ratio [25]: 3.77
